Screening results from PubChem.
bIAP activator – increases bovine intestinal alkaline phosphatase activity. activation factor at 20 µM. purified bovine IAP, CDP-star luminescence, 30 min; hits give high values; fold of DMSO-control signal, blank-subtracted. AID 1016. hit rate 0.17% among 200,000;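 active = activation factor of 2 or more at 20 µM, a signal rise over negative controls twice the positive control's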
mIAP act – increases mouse intestinal alkaline phosphatase activity; muIAP, CDP-Star luminescence, 30 min; hits give high values; 1 = vehicle-only enzyme signal, 0 = enzyme-free wells; activation factor at 10 µM; hit rate 0.24% among 330,000;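 active = activation factor of at least 2 at 20 µM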
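System: mouse IAP enzyme. Reagent: CDP-Star chemiluminescent phosphatase substrate. Benchmarks: DMSO wells, no-enzyme wells. Times: 30 min enzyme-substrate-compound incubation at room temperature. Detection: luminescence from enzymatic CDP-Star hydrolysis. Doses: test compounds delivered from DMSO solution.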
mIAP inh – blocks mouse intestinal alkaline phosphatase; purified mouse IAP, CDP-Star luminescence, 30 min; inhibition, % at 10 µM; hit rate 0.2% among 330,000; AID 2806;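 active = inhibition of at least 40% at 10 µM in the primary screen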
hIAP activ – increases human intestinal alkaline phosphatase activity | P09923 | purified human IAP, CDP-Star luminescence, 30 min; hits give high values; 1 = vehicle-only enzyme, 0 = enzyme-free background | activation factor at 10 µM | hit rate 0.16% among 330,000 | AID 2524;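 active = activation factor of the enzyme at least 2-fold when tested at 20 µM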
Target sequence (P09923 whole entry, looked up): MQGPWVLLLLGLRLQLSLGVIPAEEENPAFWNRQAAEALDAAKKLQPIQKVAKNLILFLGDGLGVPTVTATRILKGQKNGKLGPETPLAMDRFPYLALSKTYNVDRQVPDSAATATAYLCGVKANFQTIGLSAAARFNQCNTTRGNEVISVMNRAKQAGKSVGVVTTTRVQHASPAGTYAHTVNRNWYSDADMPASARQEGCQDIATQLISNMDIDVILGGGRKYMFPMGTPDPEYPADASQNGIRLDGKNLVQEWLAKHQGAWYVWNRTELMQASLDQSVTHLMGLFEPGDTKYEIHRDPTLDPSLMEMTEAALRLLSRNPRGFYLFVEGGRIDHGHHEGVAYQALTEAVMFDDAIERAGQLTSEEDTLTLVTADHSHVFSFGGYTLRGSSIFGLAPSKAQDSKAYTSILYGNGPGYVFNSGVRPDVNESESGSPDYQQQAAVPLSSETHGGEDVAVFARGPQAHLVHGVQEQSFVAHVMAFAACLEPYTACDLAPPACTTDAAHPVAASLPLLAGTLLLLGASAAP
hIAP inh – blocks human intestinal alkaline phosphatase. P09923. inhibition, % at 10 µM. purified IAP, CDP-Star luminescence, 30 min. AID 2544. hit rate 0.12% among 330,000;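 active = inhibition reaching a set limit with compound at 10 µM in the primary screen, cut at about 35% in these data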
bIAP inhibitor – blocks bovine intestinal alkaline phosphatase activity | purified bovine IAP, CDP-star luminescence, 30 min | inhibition, % at 20 µM | 190,000 tested, under 10 active | AID 1019;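 active = over 50% inhibition of intestinal alkaline phosphatase at 20 µM in the single-dose screen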
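Assay system – bovine IAP enzyme · Quantity – bovine IAP at 1/65,000,000 final dilution · Detection – CDP-star luminescence signal · Times – 30 min reaction at room temperature · Also added – CDP-star substrate at 30 µM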
Hits are given with their value; - = inactive; . = no result shown. Only some compounds are listed: those with a hit (about 0.72% of all), similar ones and a draw of the others.

SMILES	bIAP activator	mIAP act	mIAP inh	hIAP activ	hIAP inh	bIAP inhibitor
N#Cc1ccc(CC(C(=O)O)N2Cc3ccccc3C2=O)cc1 (stereo unspecified)	.	-	-	-	-	.
c1ccc2[nH]c(SCc3cn4ccccc4n3)nc2c1	-	-	-	-	-	-
O=C(CSc1ccccn1)Nc1cccc2ccccc12	-	-	68	-	-	-
CCC(C)(C)NC(=O)C(c1cccs1)N(C(=O)c1ccn[nH]1)c1ccccc1 (stereo unspecified)	2.3	-	-	-	-	-
CC1CCCCC1NC(=S)Nc1ccc(SC(F)F)cc1 (stereo unspecified)	-	3.3	-	-	-	-
CCOc1ccc(C(C)NC(=S)NCc2ccc(Cl)cc2)cc1 (stereo unspecified)	-	4.01	-	-	-	-
COc1ccc(C(=O)NCC(=O)OCC(=O)N2CC(C)OC(C)C2)cc1OC (stereo unspecified)	.	-	-	-	-	.
O=Cc1[nH]c2ccccc2c1N(C(=O)CCl)c1ccc([N+](=O)[O-])cc1	.	-	-	-	35.2	.
COC(=O)c1cc(-c2ccccc2)n[nH]1	-	-	-	-	-	-
O=C(NC(=S)NNC(=O)c1cc2ccccc2cc1O)c1ccco1	-	-	-	2.24	-	-
Cc1noc(C)c1NC(=O)N(C)C[C@H]1Oc2ccc(NC(=O)NC(C)C)cc2C(=O)N([C@H](C)CO)C[C@H]1C	.	-	-	-	-	.
COc1ccc(CNS(=O)(=O)c2c(C(=O)N3CCCCCC3)c(C)n(C)c2C)cc1	.	-	-	-	-	.
Cc1ccc(NC(=O)Cc2csc(-c3ccccc3)n2)cc1F	-	-	-	-	35.5	-
COc1ccc(Nc2nc(NCc3ccco3)nc(N/N=C/c3ccc(O)cc3)n2)cc1	-	-	-	-	-	-
c1ccc(CNc2c3c(nc4ncnn24)CCCC3)nc1	4.8	-	-	-	-	-
CC(C)(C)c1ccc(NC(=O)COc2ccc(-n3ccnc3)cc2)cc1	2.6	-	-	-	-	-
COc1ccc(C2=NOC(Cn3nc(-c4ccccc4)cc3C(=O)NCc3cccs3)C2)cc1 (stereo unspecified)	.	2.9	-	-	-	.
CCCC1CC(C(=O)NC(C(C)Cl)C2OC(SC)C(O)C(O)C2O)N(C)C1 (stereo unspecified)	.	-	-	-	-	.
Cc1cc(C)cc(NC(=O)Nc2ccc(N3CCCCC3)cc2)c1	.	2	-	-	-	.
COc1ccc(C(C)NC(=S)NCc2ccc(F)cc2)cc1OC (stereo unspecified)	.	-	-	-	-	.
CCn1nc(C)c(/C=N/NC(=O)c2ccc3c(c2)c(C)c(C)n3Cc2ccccc2)c1C	7	4.3	-	-	-	-
COc1ccc(C(=O)NCCC2=CCCCC2)cc1OC1CCN(C(C)C)CC1	.	-	-	-	-	.
CCc1ccc(NC(=O)C2CCN(S(=O)(=O)c3ccc4c(c3)CC(C)N4C(C)=O)CC2)cc1 (stereo unspecified)	.	2.1	-	-	-	.
C=CCn1c(=O)/c(=C/c2ccc(C)o2)s/c1=C(/C#N)C(=O)c1ccccc1	-	-	42	-	-	-
COc1ccc(CCNC(=O)C2CCN(S(=O)(=O)c3ccc(C)cc3)CC2)cc1	.	-	-	-	-	.
SMILES	bIAP activator	mIAP act	mIAP inh	hIAP activ	hIAP inh	bIAP inhibitor
Cc1cccc(-c2cccc(NC(=O)C3CCCN(C(=O)c4csc(C)n4)C3)c2)c1 (stereo unspecified)	.	-	-	-	-	.
O=C(CNC(=S)N(CCCN1CCOCC1)Cc1cccs1)NCCCN1CCOCC1	-	-	-	-	-	-
CN(CC(=O)Nc1ccc(F)c(F)c1F)C(=O)CCCSc1nc2ccccc2[nH]1	.	-	-	-	-	.
CC[C@H]1c2[nH]c3ccccc3c2C[C@@H]2C(=O)N(c3ccc(F)cc3)C(=O)N21	.	-	-	-	-	.
S=C(NCc1ccc2[nH]c3c(c2c1)CCCC3)Nc1ccccc1	-	2.2	-	-	-	-
O=C(NC1CC2CCCC(C1)N2C1CC1)NC12CC3CC(CC(C3)C1)C2 (stereo unspecified)	3.1	.	.	.	.	-
O=C(CCCN1C(=O)/C(=C/c2cccs2)SC1=S)Nc1ccc(O)c(C(=O)O)c1	-	.	.	.	.	-
COc1cccc(NS(=O)(=O)c2cn(C)c(=O)n(C)c2=O)c1	5.1	-	-	-	-	-
CC(=O)OCCCN1c2ccccc2Nc2nnc(-c3ccccc3)cc21	27.8	3.5	-	-	-	-
CC(/C=C/c1ccco1)=N\NC(=O)c1cc(C)[nH]n1	-	-	41	-	-	-
CC1Cc2ccccc2N1C(=O)CSc1nnc(Cc2ccccc2)n1CCc1ccccc1 (stereo unspecified)	5.4	.	.	.	.	-
COc1ccc(C(=O)COC(=O)c2cc(=O)[nH]c3ccccc23)c(OC)c1	.	-	-	-	-	.
COc1ccc(Cl)cc1-c1n[nH]c(=S)n1Cc1ccccc1	.	-	42	-	-	.
C[C@@H]1CN([C@H](C)CO)C(=O)c2cc(NC(=O)Nc3ccc(F)cc3)ccc2O[C@H]1CN(C)C(=O)Nc1ccc(C(F)(F)F)cc1	.	2.03	-	-	-	.
CCCCCCOc1ccc(C(=O)NCCCn2ccnc2)cc1	2	-	-	-	-	-
Cc1cc(C)c(NC(=S)NC(NC(=O)c2ccccc2)C(Cl)(Cl)Cl)c(C)c1 (stereo unspecified)	-	2.52	-	-	-	-
Cc1cc(NC(=O)CN2C(=O)NC3(CCCCCC3)C2=O)ccc1Br	.	-	-	-	-	.
O=C(Nc1cccc(C(=O)Nc2cccc(Br)c2)c1)c1ccccc1	.	-	-	-	-	.
CCS(=O)(=O)NCc1ccc2[nH]c3c(c2c1)CCCC3	-	-	-	-	-	-
CC1Sc2ccc(S(=O)(=O)N3CCC(C(=O)N(C)Cc4ccccc4)CC3)cc2NC1=O (stereo unspecified)	.	-	-	-	-	.
N#C/C(=C(/O)C(Cl)(Cl)Cl)c1nc2ccccc2[nH]1	.	-	-	-	-	.
CC(C)c1ccc(NC(=S)NCc2ccc3c(c2)OCO3)cc1	-	2.52	-	-	-	-
O=C(N/N=C/c1ccco1)c1cc(-c2ccc(Br)s2)[nH]n1	.	-	-	-	-	.
COC(=O)c1ccc(NC(=S)NCCc2cccc(C)c2)cc1	-	-	-	-	-	-
Cc1cc(Cl)ccc1NC(=S)NCc1ccccc1Cl	-	2.62	-	-	-	-
